ChEMBL document CHEMBL1828610, “Novel peptide-specific quantitative structure-activity relationship (QSAR) analysis applied to collagen IV peptides with antiangiogenic activity” (2011)
Active and inactive are the calls of the source. The calls are words filed in the database; no cut-off is given here. Square brackets hold non-standard residues; d marks the D form. Peptide text beside a SMILES is read from it. Abu = CC[C@H](N)C(=O)O

Assays:
HUVEC [1] = assay: Antiangiogenic activity in human HUVEC cells assessed as inhibition of cell migration at 50 uM; type: functional
In short: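 Real-time impedance migration: upper chamber coated with fibronectin (20μg/ml), 45,000 HUVEC/well (passages 2–7) added with or without peptide at 50 μM; fully supplemented medium below as chemoattractant; migration read as cell index from sensors under porous membrane. Duplicate experiments, each averaging three same-plate replicates; percent inhibition versus vehicle control.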

HUVEC [2] = assay: Antiangiogenic activity in human HUVEC cells assessed as inhibition of cell proliferation at 100 uM after 72 hrs by WST-1-based colorimetric assay; type: functional
In short: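 HUVEC (passages 2–7) plated at 2000 cells/well, peptide 100 μM added in fully supplemented medium to adherent cells for 72 hours; WST-1 then applied in serum-free medium for four hours and absorbance read at 450 nm. Two biological replicates, each mean of three technical replicates; percent inhibition relative to vehicle control.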

HUVEC [3] = assay: Antiangiogenic activity in human HUVEC cells assessed as inhibition of cell adhesion at 100 uM upto 3 hrs by migration assay; type: functional
In short: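 HUVEC (passages 2–7, EGM-2, 37°C, 5% CO2) seeded at 25,000 cells/well in single-compartment impedance E-plates with or without peptide at 100 μM; adhesion tracked as change in cell index amplitude over 3 hours. Two biological replicates, each the mean of three same-plate technical replicates; expressed as percent inhibition relative to vehicle control.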

HUVEC [4] = assay: Antiangiogenic activity in human HUVEC cells assessed as inhibition of tube structure formation at 100 uM relative to control; type: functional, cell-based
In short: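 Wells coated with reduced growth factor basement membrane matrix, gelled 30 minutes at 37 °C; HUVEC seeded on gel at 15,000 cells/well with or without peptide (100 μM), control receiving equal DMSO vehicle. Incubated overnight at 37 °C, 5% CO2; tube structures imaged by camera on inverted microscope.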

| Molecule | inhibition at 50 µM (HUVEC [1]) [%] | inhibition at 100 µM (HUVEC [2]) [%] | inhibition at 100 µM (HUVEC [3]) [%] | inhibition (HUVEC [4]) |
| --- | --- | --- | --- | --- |
| H-LRRFSTMPFMFGNINNVGNF-OH | 87.9 | 25.7 | 97.8 | – |
| H-LNRFSTMPF-OH | -16.1 | 6.35 | 0.32 | – |
| CC[C@H](NC(=O)[C@H](Cc1ccccc1)NC(=O)[C@H](CCSC)NC(=O)[C@H](Cc1ccccc1)NC(=O)[C@@H]1CCCN1C(=O)[C@H](CCSC)NC(=O)[C@@H](NC(=O)[C@@H](N)CO)[C@@H](C)O)C(=O)N[C@@H](CC(N)=O)C(=O)N[C@H](C(=O)N[C@@H](CC(N)=O)C(=O)N[C@@H](CC(N)=O)C(=O)N[C@H](C(=O)N[C@@H](CC)C(=O)N[C@@H](CC(N)=O)C(=O)N[C@@H](Cc1ccccc1)C(=O)O)C(C)C)[C@@H](C)CC (H-STMPFMF[Abu]NINNV[Abu]NF-OH) | -24.5 | 13.8 | 6.82 | – |
| H-LRRFSTMPFMFVNINNVVNF-OH | 98.8 | 62.2 | 95.1 | Active |
| H-LRRFSTMP-OH | -20.1 | 7.02 | -0.14 | Active |
| H-LRRFSTMPFMF-OH | -14.2 | 2.97 | -2.6 | – |
| CC[C@H](NC(=O)[C@@H](N)Cc1ccccc1)C(=O)N[C@@H](CC(N)=O)C(=O)N[C@H](C(=O)N[C@@H](CC(N)=O)C(=O)O)[C@@H](C)CC (H-F[Abu]NIN-OH) | -23.7 | 8.17 | 3.45 | – |
| CC[C@H](C)[C@H](NC(=O)[C@H](CC(N)=O)NC(=O)[C@@H](NC(=O)[C@H](Cc1ccccc1)NC(=O)[C@H](C)NC(=O)[C@H](Cc1ccccc1)NC(=O)[C@@H]1CCCN1C(=O)[C@H](CCSC)NC(=O)[C@@H](NC(=O)[C@H](CO)NC(=O)[C@H](Cc1ccccc1)NC(=O)[C@H](CCCNC(=N)N)NC(=O)[C@H](CCCNC(=N)N)NC(=O)[C@@H](N)CC(C)C)[C@@H](C)O)[C@@H](C)CC)C(=O)N[C@@H](CC(N)=O)C(=O)N[C@@H](CC(N)=O)C(=O)N[C@H](C(=O)N[C@H](C(=O)N[C@@H](CC(N)=O)C(=O)N[C@@H](Cc1ccccc1)C(=O)O)[C@@H](C)CC)C(C)C | 69.3 | 46.6 | 94.8 | Active |
| CC[C@H](NC(=O)[C@@H](NC(=O)[C@H](CC(N)=O)NC(=O)[C@H](CC(N)=O)NC(=O)[C@@H](NC(=O)[C@@H](N)CC(N)=O)[C@@H](C)CC)C(C)C)C(=O)N[C@@H](CC(N)=O)C(=O)N[C@@H](Cc1ccccc1)C(=O)O (H-NINNV[Abu]NF-OH) | 31.6 | 24.2 | 70.8 | – |
| CC[C@H](NC(=O)[C@H](Cc1ccccc1)NC(=O)[C@H](CCSC)NC(=O)[C@H](Cc1ccccc1)NC(=O)[C@@H]1CCCN1C(=O)[C@H](CCSC)NC(=O)[C@@H](NC(=O)[C@H](CO)NC(=O)[C@H](Cc1ccccc1)NC(=O)[C@H](CCCNC(=N)N)NC(=O)[C@H](CCCNC(=N)N)NC(=O)[C@@H](N)CC(C)C)[C@@H](C)O)C(=O)N[C@@H](CC(N)=O)C(=O)N[C@H](C(=O)N[C@@H](CC(N)=O)C(=O)N[C@@H](CC(N)=O)C(=O)N[C@H](C(=O)N[C@@H](CC)C(=O)N[C@@H](CC(N)=O)C(=O)N[C@@H](Cc1ccccc1)C(=O)O)C(C)C)[C@@H](C)CC (H-LRRFSTMPFMF[Abu]NINNV[Abu]NF-OH) | 97 | 69.7 | 98.5 | – |
| CC[C@H](NC(=O)[C@H](Cc1ccccc1)NC(=O)[C@H](C)NC(=O)[C@H](Cc1ccccc1)NC(=O)[C@@H]1CCCN1C(=O)[C@H](CCSC)NC(=O)[C@@H](NC(=O)[C@H](CO)NC(=O)[C@H](Cc1ccccc1)NC(=O)[C@H](CCCNC(=N)N)NC(=O)[C@H](CCCNC(=N)N)NC(=O)[C@@H](N)CC(C)C)[C@@H](C)O)C(=O)N[C@@H](CC(N)=O)C(=O)N[C@H](C(=O)N[C@@H](CC(N)=O)C(=O)N[C@@H](CC(N)=O)C(=O)N[C@H](C(=O)N[C@@H](CC)C(=O)N[C@@H](CC(N)=O)C(=O)N[C@@H](Cc1ccccc1)C(=O)O)C(C)C)[C@@H](C)CC (H-LRRFSTMPFAF[Abu]NINNV[Abu]NF-OH) | 99.6 | 63.6 | 98.3 | – |
| H-LRRFSTMPFMFANINNVANF-OH | 99.6 | 48.6 | 98.2 | – |
| CC[C@H](NC(=O)[C@@H](NC(=O)[C@H](CC(N)=O)NC(=O)[C@H](CC(N)=O)NC(=O)[C@@H](NC(=O)[C@H](CC(N)=O)NC(=O)[C@H](CC)NC(=O)[C@@H](N)Cc1ccccc1)[C@@H](C)CC)C(C)C)C(=O)N[C@@H](CC(N)=O)C(=O)O (H-F[Abu]NINNV[Abu]N-OH) | 40.4 | 20.6 | 77.5 | – |
| H-LRRFSTMPFMFTNINNVTNF-OH | 96.1 | 59.1 | 98.7 | – |
| CC[C@H](NC(=O)[C@H](Cc1ccccc1)NC(=O)[C@H](CCSC)NC(=O)[C@@H](N)Cc1ccccc1)C(=O)N[C@@H](CC(N)=O)C(=O)N[C@H](C(=O)N[C@@H](CC(N)=O)C(=O)N[C@@H](CC(N)=O)C(=O)N[C@H](C(=O)N[C@@H](CC)C(=O)N[C@@H](CC(N)=O)C(=O)N[C@@H](Cc1ccccc1)C(=O)O)C(C)C)[C@@H](C)CC (H-FMF[Abu]NINNV[Abu]NF-OH) | -16.6 | 28.3 | 66.2 | – |
| CC[C@H](NC(=O)[C@H](Cc1ccccc1)NC(=O)[C@H](CCSC)NC(=O)[C@H](C)NC(=O)[C@@H]1CCCN1C(=O)[C@H](CCSC)NC(=O)[C@@H](NC(=O)[C@H](CO)NC(=O)[C@H](Cc1ccccc1)NC(=O)[C@H](CCCNC(=N)N)NC(=O)[C@H](CCCNC(=N)N)NC(=O)[C@@H](N)CC(C)C)[C@@H](C)O)C(=O)N[C@@H](CC(N)=O)C(=O)N[C@H](C(=O)N[C@@H](CC(N)=O)C(=O)N[C@@H](CC(N)=O)C(=O)N[C@H](C(=O)N[C@@H](CC)C(=O)N[C@@H](CC(N)=O)C(=O)N[C@@H](Cc1ccccc1)C(=O)O)C(C)C)[C@@H](C)CC (H-LRRFSTMPAMF[Abu]NINNV[Abu]NF-OH) | 99.8 | 65.4 | 95.6 | – |
| CC[C@H](C)[C@H](NC(=O)[C@H](CC(N)=O)NC(=O)[C@H](CS)NC(=O)[C@H](Cc1ccccc1)NC(=O)[C@H](CCSC)NC(=O)[C@H](Cc1ccccc1)NC(=O)[C@@H]1CCCN1C(=O)[C@H](CCSC)NC(=O)[C@@H](NC(=O)[C@H](CO)NC(=O)[C@H](Cc1ccccc1)NC(=O)[C@H](CCCNC(=N)N)NC(=O)[C@H](CCCNC(=N)N)NC(=O)[C@@H](N)CC(C)C)[C@@H](C)O)C(=O)N[C@@H](CC(N)=O)C(=O)N[C@@H](CC(N)=O)C(=O)N[C@H](C(=O)N[C@@H](CS)C(=O)N[C@@H](CC(N)=O)C(=O)N[C@@H](Cc1ccccc1)C(=O)O)C(C)C (H-LRRFSTMPFMFCNINNVCNF-OH) | 91 | 67.5 | 96.2 | – |
| H-LRRFSTMPFMFININNVINF-OH | 92.9 | 73.2 | 98.6 | – |
| CC[C@H](NC(=O)[C@H](C)NC(=O)[C@H](CCSC)NC(=O)[C@H](Cc1ccccc1)NC(=O)[C@@H]1CCCN1C(=O)[C@H](CCSC)NC(=O)[C@@H](NC(=O)[C@H](CO)NC(=O)[C@H](Cc1ccccc1)NC(=O)[C@H](CCCNC(=N)N)NC(=O)[C@H](CCCNC(=N)N)NC(=O)[C@@H](N)CC(C)C)[C@@H](C)O)C(=O)N[C@@H](CC(N)=O)C(=O)N[C@H](C(=O)N[C@@H](CC(N)=O)C(=O)N[C@@H](CC(N)=O)C(=O)N[C@H](C(=O)N[C@@H](CC)C(=O)N[C@@H](CC(N)=O)C(=O)N[C@@H](Cc1ccccc1)C(=O)O)C(C)C)[C@@H](C)CC (H-LRRFSTMPFMA[Abu]NINNV[Abu]NF-OH) | 99.6 | 65.1 | 99.3 | – |
| H-LRRFSTMPFMFSNINNVSNF-OH | 92.6 | 50.5 | 98 | – |
